ChEMBL document CHEMBL1144404, “Aminoimidazolylmethyluracil analogues as potent inhibitors of thymidine phosphorylase and their bioreductive nitroimidazolyl prodrugs” (J Med Chem, 2005)

What was measured:
[1] = target: Thymidine phosphorylase (Escherichia coli K-12) (UniProt P07650); test: Ratio of Kcat to Km for Escherichia coli thymidine phosphorylase
In short: (§1)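 Continuous UV assay at 355 nm and 25 °C in 0.2 mL of 0.1 M potassium phosphate pH 7.4, using recombinant E. coli TP (ca. 0.00883 units per assay) added to start the reaction. Substrate is thymidine or 5-nitro-2'-deoxyuridine; phosphorolysis to 5-nitrouracil followed (εM 13300 M-1 cm-1 for substrate).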

[2] = target: T1, Thymidine phosphorylase (Homo sapiens) (UniProt P19971); test: Catalytic constant against human thymidine phosphorylase
T1 sequence (whole entry): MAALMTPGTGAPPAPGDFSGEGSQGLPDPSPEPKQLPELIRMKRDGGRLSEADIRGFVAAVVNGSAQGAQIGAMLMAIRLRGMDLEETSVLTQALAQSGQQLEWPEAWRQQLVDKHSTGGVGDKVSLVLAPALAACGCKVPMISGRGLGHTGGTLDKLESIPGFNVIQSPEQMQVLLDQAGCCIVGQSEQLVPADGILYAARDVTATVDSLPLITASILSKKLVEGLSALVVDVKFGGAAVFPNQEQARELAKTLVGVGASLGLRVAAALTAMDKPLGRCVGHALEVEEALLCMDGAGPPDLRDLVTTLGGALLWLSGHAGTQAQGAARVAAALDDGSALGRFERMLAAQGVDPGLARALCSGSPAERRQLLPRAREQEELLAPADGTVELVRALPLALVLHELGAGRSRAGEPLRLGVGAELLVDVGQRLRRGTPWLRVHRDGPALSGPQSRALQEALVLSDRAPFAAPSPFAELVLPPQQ
In short: (§2)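 Recombinant human TP expressed in V79 Chinese hamster cells, 0.065 absorbance unit per assay. Continuous spectrophotometric assay at 355 nm, 25 °C, 0.1 M phosphate buffer pH 7.4, 0.2 mL total volume, with 5-nitro-2'-deoxyuridine as substrate; kinetic constants from initial rates.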

[3] = target: T1, Thymidine phosphorylase (Homo sapiens); test: Ratio of Kcat to Km against human thymidine phosphorylase; in short: as §2
[4] = target: Thymidine phosphorylase (Escherichia coli K-12) (UniProt P07650); test: Catalytic constant against Escherichia coli thymidine phosphorylase; in short: as §1

Sequence of Thymidine phosphorylase (Escherichia coli K-12) (P07650 whole entry, looked up): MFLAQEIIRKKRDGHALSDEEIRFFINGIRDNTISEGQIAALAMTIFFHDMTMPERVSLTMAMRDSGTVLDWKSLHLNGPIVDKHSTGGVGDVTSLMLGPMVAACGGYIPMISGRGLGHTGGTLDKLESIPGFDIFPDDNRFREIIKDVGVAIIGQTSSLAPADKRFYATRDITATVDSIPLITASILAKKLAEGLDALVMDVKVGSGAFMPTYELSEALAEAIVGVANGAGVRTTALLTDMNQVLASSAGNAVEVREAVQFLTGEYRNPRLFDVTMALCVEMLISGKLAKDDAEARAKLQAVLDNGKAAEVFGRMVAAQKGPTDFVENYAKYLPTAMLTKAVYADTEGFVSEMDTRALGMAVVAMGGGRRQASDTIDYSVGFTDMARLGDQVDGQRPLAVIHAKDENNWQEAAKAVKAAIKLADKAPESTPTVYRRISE

| Structure (SMILES) | Ratio [1] | k cat [2] | Ratio [3] | k cat [4] |
| --- | --- | --- | --- | --- |
| O=c1[nH]c(=O)n([C@H]2C[C@H](O)[C@@H](CO)O2)cc1[N+](=O)[O-] | 87000 M⁻¹ s⁻¹ | 2.88 s⁻¹ | 18000 M⁻¹ s⁻¹ | 20 s⁻¹ |
| Cc1cn([C@H]2C[C@H](O)[C@@H](CO)O2)c(=O)[nH]c1=O | 7.4e+06 M⁻¹ s⁻¹ |  |  | 1770 s⁻¹ |
